Results on ten molecules are retold here after ChEMBL document CHEMBL2169884, “Novel inhibitors of heat shock protein Hsp70-mediated luciferase refolding that bind to DnaJ” (Bioorg Med Chem, 2012).

The source made the active and inactive calls. The rule behind the calls is not given here.

Test [1] in a line: Inhibition of human HSP70/DnaJ-mediated luciferase refolding after 10 mins by liquid scintillation counting. The method in brief: (§1)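 Luciferase (0.5 mg/mL) denatured in 6 M guanidine HCl in buffer A (25 mM Hepes pH 7.4, 50 mM potassium acetate, 5 mM DTT), 60 min at RT, then diluted 1:20. Refolding mixture: 0.5 µM Hsp70, 60 nM DnaJ, 125 ng denatured luciferase with compound in buffer containing 0.1 mM ATP, creatine phosphate and creatine phosphokinase. Incubated 1 h; DnaJ, luciferase or ATP varied in mechanism runs. Aliquots read by luciferin luminescence after 10 min. IC50 is the geometric mean of ≥3 determinations.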

In a further test the test system is HeLa. The test can be described thus: Induction of Hsp70 in human HeLa cells at 10 uM after overnight incubation by solid state immuno assay relative to 17-AAG. Format: functional. A digest of the protocol: (§2)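 HeLa or A172 cells treated overnight with compound; Hsp70 levels measured by solid-state immunoassay, with stimulation expressed relative to 1 µM 17-AAG as positive control.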

The next test relates to A 172. The test can be described thus: Induction of Hsp70 in human A172 cells at 10 uM after overnight incubation by solid state immuno assay relative to 17-AAG. Format: functional. A digest of the protocol:
as §2

Test [2] is described as follows: Inhibition of luciferase refolding in rabbit reticulocyte lysate preincubated for 30 mins measured after 1 hr by liquid scintillation counting.
Test [3] in a line: Effect on luciferase activity up to 300 uM.
Test [4] is described as follows: Binding affinity to DnaJ assessed as rightward shift in melting temperature at 3.2 to 32 uM by thermal denaturation assay.
Test [5] is filed under the species Homo sapiens. The test can be described thus: Binding affinity to human Hsp70 assessed as rightward shift in melting temperature at 3.2 to 32 uM by thermal denaturation assay.
The species named for test [6] is Homo sapiens. The test can be described thus: Inhibition of human HSP70/DnaJ-mediated luciferase refolding after 10 mins by liquid scintillation counting in presence of up to 10 mM of ATP. The method in brief:
as §1

A short description of test [7]: Binding affinity to DnaJ assessed as rightward shift in melting temperature at 10 to 30 uM by thermal denaturation assay.
The species entered for test [8] is Homo sapiens. The test can be described thus: Inhibition of human Hsp70-mediated ATPase activity at 10 uM.
Test [9] in a line: Binding affinity to DnaJ assessed as rightward shift in melting temperature by thermal denaturation assay.
For test [10], the species on record is Homo sapiens. The test can be described thus: Inhibition of DnaJ-mediated stimulation of human Hsp70 ATPase activity at 10 uM. As to conditions: 0.1 to 3.2 uM, in the assay text read “at 0.1 to 3.2 uM” for “at 10 uM”. The method in brief: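 Hsp70 (300 nM) incubated with 3.2 µM ATP and DnaJ (0.1–320 nM) at 37 °C for 5–40 min in pH 7.4 HEPES buffer with KCl, EGTA and MgCl2. Reactions stopped with EDTA stop buffer containing ADP tracer and antibody. ADP detected by Transcreener fluorescence (ex 580, em 620 nm).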

The species named for test [11] is Homo sapiens. The test can be described thus: Binding affinity to human Hsp70 assessed as rightward shift in melting temperature by thermal denaturation assay.
The species entered for test [12] is Homo sapiens. The test can be described thus: Inhibition of human HSP70/DnaJ-mediated luciferase refolding after 10 mins by liquid scintillation counting in presence of 0.1 to 10 µg/mL of denatured luciferase. A digest of the protocol:
as §1

As usually defined, the IC50 is the concentration that inhibits the measured activity by half. In [1], `CCCOC(=O)c1cccc(NC(=O)COc2ccccc2Cl)c1` came in with an IC50 of 0.6 µM.
Turning to `c1ccc(Nc2nc(-c3cccs3)cs2)cc1`, the Activity with HeLa and in the test on A 172 was less than 10% each time. Also, the IC50 was 22 µM in test [1] and 1.1 µM in test [2]. Further, in test [3], the result was inactive.
As to `CCOC(=O)c1cccc(NC(=O)COc2ccc(Cl)cc2)c1`, the IC50 in [1] is more than 32 µM.
`Clc1ccc(Nc2nc(-c3cccs3)cs2)cc1`: the Activity with HeLa and with A 172 was less than 10% in each case. The IC50 in [1] is more than 100 µM; in test [2], 4 µM. Further, in [3], the outcome was inactive.
With `COC(=O)c1cccc(NC(=O)COc2ccc(Cl)cc2Cl)c1`, the result (in test [4]; in the test listed under Homo sapiens [5]) was inactive. This molecule came in with an IC50 in [1] of more than 32 µM.
Consider `CCCCOC(=O)c1cccc(NC(=O)COc2ccc(Cl)cc2Cl)c1`, for which the inhibition entry in the test listed under Homo sapiens [6] and in the test listed under Homo sapiens [10] was “Active” in each case. The IC50 in [1] came to 0.13 µM. Moreover, in [7], the Tm(app) is 2 °C. Moreover, the inhibition result in the test listed under Homo sapiens [8] and in the test listed under Homo sapiens [12] was “inactive” in each case. The Activity entry in test [9] is “Dose-dependent effect”. In addition, the result in the test filed under Homo sapiens [11] was inactive.
As for `CCOC(=O)c1cccc(NC(=O)COc2ccccc2Cl)c1`, the Activity with HeLa and in the test with A 172 was less than 10% throughout. Besides, the IC50 in test [1] is 0.62 µM; in [2], 0.81 µM. Also, in [3], the outcome was inactive.
For `CCCCCOC(=O)C1=C(C)NC2(O)c3ccccc3C(=O)C12O` (centres undefined), the Activity in the test on HeLa and with A 172 was less than 10% each time. The results for the IC50 in [1] and in test [2] were more than 30 µM and 4.3 µM, respectively. Besides, the outcome in [3] was inactive.
As to `Clc1ccccc1C1Oc2ccccc2-c2cc(-c3ccco3)nn21` (centres undefined), the Activity in the test with HeLa and in the test with A 172 was less than 10% throughout. The IC50 was more than 100 µM in test [1] and 8.8 µM in test [2]. Further, in [3], the result was inactive.
`COC(=O)c1cccc(NC(=O)COc2cc(Cl)ccc2Cl)c1` yielded an IC50 in [1] of 0.95 µM.
